Source: ChEMBL document CHEMBL3593164, “Rational Design and Synthesis of Thioridazine Analogues as Enhancers of the Antituberculosis Therapy” (J Med Chem, 2015)

Key:
[1] = tested on: Mycobacterium tuberculosis; assay: Inhibition of multidrug resistance efflux pump in Mycobacterium tuberculosis H37Rv assessed as amikacin MIC at 8 ug/ml after 7 days by two-dimensional broth microdilution checkerboard assay; details: 168 h
[2] = tested on: Mycobacterium tuberculosis; assay: Inhibition of multidrug resistance efflux pump in Mycobacterium tuberculosis H37Rv assessed as ofloxacin MIC at 32 ug/ml after 7 days by two-dimensional broth microdilution checkerboard assay; details: 168 h
[3] = tested on: Mycobacterium tuberculosis; assay: Inhibition of multidrug resistance efflux pump in Mycobacterium tuberculosis H37Rv assessed as ethidium bromide MIC at 128 ug/ml after 7 days by two-dimensional broth microdilution checkerboard assay; details: 168 h
[4] = tested on: Mycobacterium tuberculosis; assay: Inhibition of multidrug resistance efflux pump in Mycobacterium tuberculosis H37Rv assessed as ethidium bromide MIC at 32 ug/ml after 7 days by two-dimensional broth microdilution checkerboard assay; details: 168 h
[5] = tested on: Mycobacterium tuberculosis; assay: Inhibition of multidrug resistance efflux pump in Mycobacterium tuberculosis H37Rv assessed as ethidium bromide MIC at 4 ug/ml after 7 days by two-dimensional broth microdilution checkerboard assay; details: 168 h
[6] = tested on: Mycobacterium tuberculosis; assay: Inhibition of multidrug resistance efflux pump in Mycobacterium tuberculosis H37Rv assessed as reduction in rifampin MIC at 128 ug/ml after 7 days by two-dimensional broth microdilution checkerboard assay
[7] = tested on: Mycobacterium tuberculosis; assay: Inhibition of multidrug resistance efflux pump in Mycobacterium tuberculosis H37Rv assessed as reduction in rifampin MIC at 32 ug/ml after 7 days by two-dimensional broth microdilution checkerboard assay
In short: (§1)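 M. tuberculosis H37Rv two-dimensional broth microdilution checkerboard. MICs of INH, RIF, AMK, OFX or EtBr were determined without and with graded sub-inhibitory compound concentrations, starting at ½ MIC. Where MIC was undeterminable, the highest concentration still permitting growth was taken as ½ MIC. FIC = MIC of antibacterial in combination / MIC alone. FIC ≤0.25 was scored as synergism and ≥2 as antagonism.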

[8] = tested on: Mycobacterium tuberculosis; assay: Inhibition of multidrug resistance efflux pump in Mycobacterium tuberculosis H37Rv assessed as reduction in rifampin MIC at 16 ug/ml after 7 days by two-dimensional broth microdilution checkerboard assay; in short: as §1
[9] = tested on: Mycobacterium tuberculosis; assay: Inhibition of multidrug resistance efflux pump in Mycobacterium tuberculosis H37Rv assessed as reduction in rifampin MIC at 8 ug/ml after 7 days by two-dimensional broth microdilution checkerboard assay; in short: as §1
[10] = tested on: Mycobacterium tuberculosis; assay: Inhibition of multidrug resistance efflux pump in Mycobacterium tuberculosis H37Rv assessed as isoniazid MIC at 256 ug/ml after 7 days by two-dimensional broth microdilution checkerboard assay; details: 168 h; in short: as §1
[11] = tested on: Mycobacterium tuberculosis; assay: Inhibition of multidrug resistance efflux pump in Mycobacterium tuberculosis H37Rv assessed as rifampin MIC at 32 ug/ml after 7 days by two-dimensional broth microdilution checkerboard assay; details: 168 h
[12] = tested on: Mycobacterium tuberculosis; assay: Inhibition of multidrug resistance efflux pump in Mycobacterium tuberculosis H37Rv assessed as ofloxacin MIC at 2 ug/ml after 7 days by two-dimensional broth microdilution checkerboard assay; details: 168 h
[13] = tested on: Mycobacterium tuberculosis; assay: Inhibition of multidrug resistance efflux pump in Mycobacterium tuberculosis H37Rv assessed as ofloxacin MIC at 1 ug/ml after 7 days by two-dimensional broth microdilution checkerboard assay; details: 168 h; in short: as §1
[14] = tested on: Mycobacterium tuberculosis; assay: Inhibition of multidrug resistance efflux pump in Mycobacterium tuberculosis H37Rv assessed as reduction in isoniazid MIC at 64 ug/ml after 7 days by two-dimensional broth microdilution checkerboard assay; in short: as §1
[15] = tested on: Mycobacterium tuberculosis; assay: Inhibition of multidrug resistance efflux pump in Mycobacterium tuberculosis H37Rv assessed as reduction in amikacin MIC at 64 ug/ml after 7 days by two-dimensional broth microdilution checkerboard assay; in short: as §1
[16] = tested on: Mycobacterium tuberculosis; assay: Inhibition of multidrug resistance efflux pump in Mycobacterium tuberculosis H37Rv assessed as reduction in ofloxacin MIC at 64 ug/ml after 7 days by two-dimensional broth microdilution checkerboard assay; in short: as §1
[17] = tested on: Mycobacterium tuberculosis; assay: Inhibition of multidrug resistance efflux pump in Mycobacterium tuberculosis H37Rv assessed as reduction in ethidium bromide MIC at 64 ug/ml after 7 days by two-dimensional broth microdilution checkerboard assay
[18] = tested on: Mycobacterium tuberculosis; assay: Inhibition of multidrug resistance efflux pump in Mycobacterium tuberculosis H37Rv assessed as isoniazid MIC at 1 ug/ml after 7 days by two-dimensional broth microdilution checkerboard assay; details: 168 h; in short: as §1
[19] = tested on: Mycobacterium tuberculosis; assay: Inhibition of multidrug resistance efflux pump in Mycobacterium tuberculosis H37Rv assessed as rifampin MIC at 2 ug/ml after 7 days by two-dimensional broth microdilution checkerboard assay; details: 168 h
[20] = tested on: Mycobacterium tuberculosis; assay: Inhibition of multidrug resistance efflux pump in Mycobacterium tuberculosis H37Rv assessed as reduction in isoniazid MIC at 256 ug/ml after 7 days by two-dimensional broth microdilution checkerboard assay; in short: as §1
[21] = tested on: Mycobacterium tuberculosis; assay: Inhibition of multidrug resistance efflux pump in Mycobacterium tuberculosis H37Rv assessed as reduction in amikacin MIC at 256 ug/ml after 7 days by two-dimensional broth microdilution checkerboard assay; in short: as §1
[22] = tested on: Mycobacterium tuberculosis; assay: Inhibition of multidrug resistance efflux pump in Mycobacterium tuberculosis H37Rv assessed as reduction in ofloxacin MIC at 256 ug/ml after 7 days by two-dimensional broth microdilution checkerboard assay; in short: as §1
[23] = tested on: Mycobacterium tuberculosis; assay: Inhibition of multidrug resistance efflux pump in Mycobacterium tuberculosis H37Rv assessed as reduction in ethidium bromide MIC at 256 ug/ml after 7 days by two-dimensional broth microdilution checkerboard assay; in short: as §1
[24] = tested on: Mycobacterium tuberculosis; assay: Inhibition of multidrug resistance efflux pump in Mycobacterium tuberculosis H37Rv assessed as amikacin MIC at 0.94 ug/ml after 7 days by two-dimensional broth microdilution checkerboard assay; details: 168 h
In short: (§2)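 M. tuberculosis H37Rv ATCC27294. MICs of INH, RIF, AMK, OFX and EtBr were determined alone and with sub-inhibitory concentrations of test compound by two-dimensional broth microdilution checkerboard. Where a compound's MIC was not determinable, the highest concentration still allowing growth was taken as ½ MIC. FIC = MIC in combination / MIC alone. FIC ≤0.25 was scored as synergism and ≥2 as antagonism.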

[25] = tested on: Mycobacterium tuberculosis; assay: Inhibition of multidrug resistance efflux pump in Mycobacterium tuberculosis H37Rv assessed as ofloxacin MIC at 0.12 ug/ml after 7 days by two-dimensional broth microdilution checkerboard assay; details: 168 h; in short: as §2
[26] = tested on: Mycobacterium tuberculosis; assay: Inhibition of multidrug resistance efflux pump in Mycobacterium tuberculosis H37Rv assessed as reduction in isoniazid MIC at 7.5 ug/ml after 7 days by two-dimensional broth microdilution checkerboard assay; in short: as §1
[27] = tested on: Mycobacterium tuberculosis; assay: Inhibition of multidrug resistance efflux pump in Mycobacterium tuberculosis H37Rv assessed as reduction in amikacin MIC at 7.5 ug/ml after 7 days by two-dimensional broth microdilution checkerboard assay; in short: as §1
[28] = tested on: Mycobacterium tuberculosis; assay: Inhibition of multidrug resistance efflux pump in Mycobacterium tuberculosis H37Rv assessed as reduction in ofloxacin MIC at 7.5 ug/ml after 7 days by two-dimensional broth microdilution checkerboard assay; in short: as §1
[29] = tested on: Mycobacterium tuberculosis; assay: Inhibition of multidrug resistance efflux pump in Mycobacterium tuberculosis H37Rv assessed as reduction in ethidium bromide MIC at 7.5 ug/ml after 7 days by two-dimensional broth microdilution checkerboard assay; in short: as §1
[30] = tested on: Mycobacterium tuberculosis; assay: Inhibition of multidrug resistance efflux pump in Mycobacterium tuberculosis H37Rv assessed as isoniazid MIC at 0.94 ug/ml after 7 days by two-dimensional broth microdilution checkerboard assay; details: 168 h; in short: as §2
[31] = tested on: Mycobacterium tuberculosis; assay: Inhibition of multidrug resistance efflux pump in Mycobacterium tuberculosis H37Rv assessed as rifampin MIC at 3.75 ug/ml after 7 days by two-dimensional broth microdilution checkerboard assay; details: 168 h; in short: as §2

SMILES | MIC [1] | MIC [2] | MIC [3] | MIC [4] | MIC [5] | fold change (FC) [6] | fold change (FC) [7] | fold change (FC) [8] | fold change (FC) [9] | MIC [10] | MIC [11] | fold change (FC) [15] | fold change (FC) [16] | fold change (FC) [17] | fold change (FC) [20] | fold change (FC) [21] | fold change (FC) [22] | fold change (FC) [23] | other results
COc1ccc(N(CCC2CCCCN2C)C(C)C)cc1OC (racemic) | 2 µg/mL | 2 µg/mL | 12.5 µg/mL | 12.5 µg/mL | 12.5 µg/mL | 4 | 4 | 4 | 4 | 0.1 µg/mL | 0.25 µg/mL | – | – | – | – | – | – | – | –
CN1CCCCC1CCn1c2ccccc2c2ccccc21 (racemic) | 1 µg/mL | 1 µg/mL | – | 1.56 µg/mL | 12.5 µg/mL | – | 16 | – | – | – | 0.0625 µg/mL | >128 | >128 | >64 | – | – | – | – | MIC [12]: 1 µg/mL; MIC [13]: 1 µg/mL; fold change (FC) [14]: >128; MIC [18]: 0.1 µg/mL; MIC [19]: 1 µg/mL
CN1CCCCC1CCn1ccc2ccc(Br)cc21 (racemic) | 1 µg/mL | 1 µg/mL | < 0.195 µg/mL | 6.25 µg/mL | 12.5 µg/mL | >164 | 32 | 16 | 4 | < 0.00078 µg/mL | 0.0312 µg/mL | >128 | >128 | 8 | >128 | >128 | >128 | >164 | –
CN1CCCCC1CCn1cnc2ccccc21 (racemic) | 1 µg/mL | 1 µg/mL | 12.5 µg/mL | 12.5 µg/mL | 12.5 µg/mL | – | – | – | – | < 0.00078 µg/mL | 0.5 µg/mL | – | – | – | >128 | >128 | >128 | >64 | –
CSc1ccc2c(c1)N(CCC1CCCCN1C)c1ccccc1S2 (configuration not stated) [THIORIDAZINE] | – | – | – | – | – | – | – | – | – | – | – | – | – | – | – | – | – | – | MIC [24]: 1 µg/mL; MIC [25]: 1 µg/mL; fold change (FC) [26]: >128; fold change (FC) [27]: >128; fold change (FC) [28]: >128; fold change (FC) [29]: >64; MIC [30]: 0.1 µg/mL; MIC [31]: 1 µg/mL
